ChEMBL document CHEMBL1126266, “Dopaminergic and serotonergic activities of imidazoquinolinones and related compounds” (J Med Chem, 1992)

Columns and labels:
Rattus norvegicus [1] = assay: Percent change in DOPA levels in rat brain following 1 mg/kg administration.; format: functional
Procedure, shortened: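 Upjohn CF-1 rats given drug or vehicle sc. Fifteen minutes later, m-hydroxybenzylhydrazine 100 mg/kg ip was given as decarboxylase inhibitor. Control and test groups (n = 6 each) compared by unpaired t test.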

Rattus norvegicus [2] = assay: Percent change in 5-HTP levels in rat brain following 1 mg/kg administration.
D(2) dopamine receptor [3] = biological target: T1, D(2) dopamine receptor (Rattus norvegicus, UniProt P61169); assay: Ability to displace [3H]raclopride from dopamine receptor D2 in rat striatal homogenates.
Procedure, shortened: (§1)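 Rat striatal homogenate (1:300) incubated with [3H]raclopride (80 Ci/mmol) 1 h at room temperature. Filtered over PEI-pretreated filters, rinsed with 50 mM Tris pH 7.4, counted by liquid scintillation. Nonspecific binding with 1 μM haloperidol. IC50 by log-probit analysis from at least four concentrations in triplicate; Ki calculated from IC50.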

D(2) dopamine receptor [4] = biological target: T1, D(2) dopamine receptor; assay: Compound was evaluated for its ability to displace [3H]raclopride from dopamine receptor D2 in rat striatal homogenates; procedure, shortened: as §1
Rattus norvegicus [5] = species on record: Rattus norvegicus; assay: Dose required to reduce neuronal firing of serotonergic cells by 50%; format: functional
Procedure, shortened: (§2)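 Male Sprague-Dawley rats (280-330 g) under chloral hydrate 400 mg/kg ip. Extracellular recording from dorsal raphe neurons (biphasic spikes, about 0.8–2.5 spikes/s), location confirmed by dye deposit. Drug in distilled water given iv via femoral vein.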

Rattus norvegicus [6] = species on record: Rattus norvegicus; assay: Dose required to reduce neuronal firing of dopaminergic cells by 50%; format: functional
Procedure, shortened: (§3)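 Male Sprague-Dawley rats (280-330 g) anesthetized with chloral hydrate 400 mg/kg ip. Extracellular recording from substantia nigra pars compacta neurons (action potential >2.5 ms), site verified histologically. Drug in distilled water given iv via femoral vein. Firing rate measured by integrated ratemeter.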

[7] = Dose required to reduce neuronal firing of DA cells by 50%; format: functional; procedure, shortened: as §3
[8] = biological target: T2, 5-hydroxytryptamine receptor 1A (Homo sapiens) (UniProt P08908); assay: Dose required to reduce neuronal firing of 5-HT1A cells by 50%; format: functional; procedure, shortened: as §2
T2 sequence (whole entry): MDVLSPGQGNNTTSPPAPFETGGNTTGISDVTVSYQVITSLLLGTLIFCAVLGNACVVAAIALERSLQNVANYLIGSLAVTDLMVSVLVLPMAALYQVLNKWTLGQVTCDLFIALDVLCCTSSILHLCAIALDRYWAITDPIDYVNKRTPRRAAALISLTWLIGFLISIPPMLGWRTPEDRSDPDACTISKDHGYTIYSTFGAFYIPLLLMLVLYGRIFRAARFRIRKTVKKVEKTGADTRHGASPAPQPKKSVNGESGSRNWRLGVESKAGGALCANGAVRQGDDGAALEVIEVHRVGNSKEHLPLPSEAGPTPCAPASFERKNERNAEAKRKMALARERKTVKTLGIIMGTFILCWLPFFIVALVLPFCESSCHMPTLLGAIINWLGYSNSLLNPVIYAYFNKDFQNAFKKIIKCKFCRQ

D(2) dopamine receptor [9] = biological target: T1, D(2) dopamine receptor; assay: Compound was evaluated for its ability to displace [3H]raclopride from Dopamine receptor D2 in rat striatal homogenates; procedure, shortened: as §1

T1 sequence (P61169 whole entry): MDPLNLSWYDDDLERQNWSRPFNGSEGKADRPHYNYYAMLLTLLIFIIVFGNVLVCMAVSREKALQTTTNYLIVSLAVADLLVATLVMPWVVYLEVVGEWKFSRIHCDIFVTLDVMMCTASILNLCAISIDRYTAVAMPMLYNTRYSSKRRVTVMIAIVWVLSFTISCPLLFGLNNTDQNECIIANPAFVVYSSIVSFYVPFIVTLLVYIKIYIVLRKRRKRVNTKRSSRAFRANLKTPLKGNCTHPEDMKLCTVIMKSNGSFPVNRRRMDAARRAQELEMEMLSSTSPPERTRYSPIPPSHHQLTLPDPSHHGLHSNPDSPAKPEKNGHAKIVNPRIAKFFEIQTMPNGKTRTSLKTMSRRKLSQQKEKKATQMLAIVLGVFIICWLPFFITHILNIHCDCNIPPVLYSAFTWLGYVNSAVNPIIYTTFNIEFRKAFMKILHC

Compound	Change (Rattus norvegicus [1])	Change (Rattus norvegicus [2])	Ki (D(2) dopamine receptor [3])	other results
CN1CCc2cccc3c2[C@H]1Cc1ccc(O)c(O)c1-3 [APOMORPHINE]	-55%	4%		
CN(C)C1Cc2cccc3nc(O)n(c23)C1 (stereo not drawn)			> 10000 nM	
Oc1nc2cccc3c2n1CC(NCC1CC1)C3 (stereo not drawn)			4000 nM	
Br.CCCN(CCC)[C@@H]1Cc2cccc3nc(O)n(c23)C1	-50%	-1.2%		Ki (D(2) dopamine receptor [4]): 68 nM; ED50 (Rattus norvegicus [5]): 0.107 mg/kg; ED50 (Rattus norvegicus [6]): 0.0014 mg/kg
NC1Cc2cccc3nc(O)n(c23)C1 (stereo not drawn)			> 10000 nM	
CCCN(CCC)C1Cc2cccc3c2N(C1)C(=O)CN3 (stereo not drawn)	-37%	-32%	80 nM	
CCCN(CCC)C1Cc2cccc3ccn(c23)C1.O=C(O)/C=C/C(=O)O (stereo not drawn)	-29%	-14%	210 nM	ED50 [7]: 0.083 mg/kg
CCCN(Cc1ccccc1)C1Cc2cccc3[nH]c(=O)n(c23)C1 (stereo not drawn)			1910 nM	
CCCCN(CCCC)C1Cc2cccc3nc(O)n(c23)C1 (stereo not drawn)			> 10000 nM	
CCCN(CCC)C1Cc2cccc3ccc(=O)n(c23)C1 (stereo not drawn)	-40%	-18%	315 nM	
CCCN(CCC)C1Cc2cccc3c2N(C1)C(=O)CO3.O=C(O)/C=C/C(=O)O (stereo not drawn)	-18%	-12%		
CCCN(CCC)C1Cc2cccc3nc(O)n(c23)C1.Cl (stereo not drawn)	-34%	12%	207 nM	ED50 [8]: 0.34 mg/kg; ED50 [7]: 0.005 mg/kg
CCCN(CCC)C1Cc2cccc3c2N(C1)C(=O)C3 (stereo not drawn)	-53%	-11%	1080 nM	
CCCN(CCC)C1Cc2cccc3c2N(C1)C(=O)CC3 (stereo not drawn)	-41%	-48%	83 nM	
CCCN(CCC)C1Cc2cccc3c2n(c(=O)n3C)C1 (stereo not drawn)				Ki (D(2) dopamine receptor [4]): 924 nM
C=CCNC1Cc2cccc3nc(O)n(c23)C1 (stereo not drawn)			363 nM	
CCCNC1Cc2cccc3nc(O)n(c23)C1.Cl (stereo not drawn)			1040 nM	ED50 [8]: 0.65 mg/kg; ED50 [7]: 0.036 mg/kg

Compound	Change (Rattus norvegicus [1])	Change (Rattus norvegicus [2])	Ki (D(2) dopamine receptor [3])	other results
CCCN(CCC)C1Cc2cccc3c2N(C1)C(=O)C3=O (stereo not drawn)	-46%	-7%	> 1000 nM	
CCCN(CCC)C1Cc2cccc3nc(C)n(c23)C1 (stereo not drawn)				Ki (D(2) dopamine receptor [9]): > 1000 nM
CCCN(CCC)C1Cc2cccc3oc(=O)n(c23)C1 (stereo not drawn)	-27%	-6%	899 nM	
Oc1nc2cccc3c2n1CC(N(CC1CC1)CC1CC1)C3 (stereo not drawn)			7730 nM	
CCCN(CCC)C1Cc2cccc3c2N(CC3)C1.O=C(O)/C=C/C(=O)O (stereo not drawn)	-33%	-13%	> 1000 nM	
CCCN(CCC)C1Cc2cccc3[nH]c(=O)c(=O)n(c23)C1.Cl (stereo not drawn)	-37%	6%	150 nM	ED50 [7]: 0.088 mg/kg
CCCN(CCC)C1Cc2cccc3c2N(CCC3)C1 (stereo not drawn)			35 nM	
C=CCN(CC=C)C1Cc2cccc3nc(O)n(c23)C1 (stereo not drawn)			> 10000 nM	
CCCN(CCC)C1Cc2cccc3c2N(CC(=O)N3)C1.Cl (stereo not drawn)	-52%	16%	30 nM	ED50 [7]: 0.039 mg/kg
CCCN(CCC)C1Cc2cccc3c2N(C1)C(=O)OC3.Cl (stereo not drawn)	-36%	-13%	292 nM	
CCCN(CCC)C1Cc2cccc3c2N(C1)C(=O)NC3 (stereo not drawn)	-13%	-45%	> 1000 nM	ED50 [8]: 0.0034 mg/kg; ED50 [7]: 0.212 mg/kg
CCCCN(CCC)C1Cc2cccc3nc(O)n(c23)C1 (stereo not drawn)			167 nM	
CCCN(CCC)C1Cc2cccc3nc(S)n(c23)C1 (stereo not drawn)	-38%	-7%	40 nM	
CCCN(CCC)C1Cc2cccc3nc(SC)n(c23)C1 (stereo not drawn)			> 1000 nM	
CCCN(CCC)C1Cc2cccc3ncn(c23)C1 (stereo not drawn)	-12%	-7%	> 1000 nM	ED50 [7]: 0.219 mg/kg
CCCCNC1Cc2cccc3[nH]c(=O)n(c23)C1 (stereo not drawn)				Ki (D(2) dopamine receptor [4]): > 10000 nM
CCCN(CCC)[C@H]1Cc2cccc3nc(O)n(c23)C1.Cl	0.3%	6.4%		ED50 [7]: > 1 mg/kg; Ki (D(2) dopamine receptor [4]): > 1000 nM
